Results as given in ChEMBL document CHEMBL1153088, “Discovery of benzo[g]indol-3-carboxylates as potent inhibitors of microsomal prostaglandin E(2) synthase-1” (Bioorg Med Chem, 2009).
pIC50: −log10 of the molar value. Values belong to the compound of their own block, whether it stands above or below them. Calls of active or inactive are those of the source. The calls are words filed in the database; no cut-off is given here.

Experiments:
[1] = biological target: T1, Prostaglandin E synthase (Homo sapiens) (UniProt O14684); assay: Inhibition of mPGES1 in IL1-beta induced human A549 cell microsomal membrane at 10 uM assessed as enzyme residual activity by PGE2 formation assay relative to untreated control; format: microsomes; settings: Microsome
T1 sequence (whole entry): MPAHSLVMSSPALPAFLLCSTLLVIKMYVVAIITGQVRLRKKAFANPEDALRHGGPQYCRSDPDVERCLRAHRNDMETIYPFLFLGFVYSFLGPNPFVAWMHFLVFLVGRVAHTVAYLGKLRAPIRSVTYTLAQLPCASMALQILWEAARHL
Procedure, shortened: (§1)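 Microsomes from A549 cells treated with IL-1β (1 ng/ml, 72 h) were used at 50 µg/ml in 0.1 M potassium phosphate pH 7.4 with 2.5 mM glutathione. Compound (DMSO 1% final) was preincubated 15 min at 4 °C, then PGH2 was added (20 µM final) for 1 min at 4 °C.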

Mus musculus [2] = assay: Antiinflammatory activity in CD1 mouse assessed as inhibition of carrageenan-induced paw edema at 4 mg/kg, ip administered 30 mins before carrageenan challenge relative to untreated control; format: functional; settings: route intraperitoneal
Procedure, shortened: (§2)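 Male adult CD1 mice, n=10 per group, given the compound ip (vehicle 2% DMSO) 30 min before subplantar 1% λ-carrageenan in saline (0.05 ml). Paw volume was measured double blind by hydroplethysmometer just before injection and at 2, 4 and 6 h. Inhibition was taken at the 4 h reading versus vehicle.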

Rattus norvegicus [3] = assay: Antiinflammatory activity in Wistar Han rat assessed as PGE2 level at 4 mg/kg, ip administered 30 mins before carrageenan challenge (reference value: 2.79 +/-0.39 ng); format: functional; settings: route intraperitoneal
A549 = assay: Toxicity in human A549 cells assessed as reduction of cell viability by MTT assay; format: cell-based
Procedure, shortened: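 A549 cells (4×10^4 per 100 µl) were plated for 16 h, then exposed to compounds at 30 µM (DMSO ≤0.3%) for 5 h. MTT was added for 4 h, formazan was solubilized in 10% SDS/20 mM HCl, and absorbance at 595 nm was read relative to vehicle-treated cells.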

[4] = biological target: T2, Prostaglandin G/H synthase 2 (Homo sapiens) (UniProt P35354); assay: Inhibition of COX2 in IL1-beta induced human A549 cells assessed as 6-keto-PGF1-alpha formation up to 30 uM preincubated for 15 mins by ELISA; format: cell-based
T2 sequence (whole entry): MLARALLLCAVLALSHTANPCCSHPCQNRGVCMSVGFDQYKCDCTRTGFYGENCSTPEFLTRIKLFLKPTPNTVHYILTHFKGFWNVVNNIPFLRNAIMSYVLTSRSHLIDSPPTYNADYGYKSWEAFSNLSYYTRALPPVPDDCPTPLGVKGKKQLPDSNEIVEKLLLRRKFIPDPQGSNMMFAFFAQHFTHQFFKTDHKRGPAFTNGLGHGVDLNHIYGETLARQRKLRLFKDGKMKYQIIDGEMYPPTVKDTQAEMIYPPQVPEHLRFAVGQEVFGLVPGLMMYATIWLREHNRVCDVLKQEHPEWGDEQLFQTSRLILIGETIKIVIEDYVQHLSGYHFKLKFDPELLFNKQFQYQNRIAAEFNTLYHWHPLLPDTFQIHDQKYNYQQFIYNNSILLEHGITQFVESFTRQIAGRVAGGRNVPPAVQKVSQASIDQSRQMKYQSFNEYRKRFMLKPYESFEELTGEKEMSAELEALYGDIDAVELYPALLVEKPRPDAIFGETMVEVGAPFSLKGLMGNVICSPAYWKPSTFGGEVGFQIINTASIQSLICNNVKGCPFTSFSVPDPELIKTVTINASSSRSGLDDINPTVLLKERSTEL
Procedure, shortened: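 A549 cells were induced with IL-1β (1 ng/ml, 72 h, 2% FCS). Cells at 5×10^6 per ml PBS with 1 mM CaCl2 were preincubated 15 min at 37 °C, then given 30 µM AA for 15 min at 37 °C, and the reaction was stopped on ice. Released 6-keto PGF1α was measured by monoclonal-antibody ELISA with β-galactosidase tracer read at 550 nm.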

Mus musculus [5] = assay: Antiinflammatory activity in CD1 mouse assessed as inhibition of carrageenan-induced paw edema at 0.25 mg/kg, ip administered 30 mins before carrageenan challenge relative to untreated control; format: functional; settings: route intraperitoneal; procedure, shortened: as §2
Rattus norvegicus [6] = assay: Antiinflammatory activity in Wistar Han rat assessed as 6-Keto PGF1alpha level at 4 mg/kg, ip administered 30 mins before carrageenan challenge (reference value: 3.00 +/- 1.02 ng); format: functional; settings: route intraperitoneal
Rattus norvegicus [7] = assay: Antiinflammatory activity in Wistar Han rat assessed as reduction in inflammatory cell numbers at 4 mg/kg, ip administered 30 mins before carrageenan challenge; format: functional, organism-based; design: dose 4 mg/kg
Rattus norvegicus [8] = assay: Antiinflammatory activity in Wistar Han rat assessed as LTB4 level at 4 mg/kg, ip administered 30 mins before carrageenan challenge (reference value: 1.17 +/- 0.21 ng); format: functional; settings: route intraperitoneal
[9] = biological target: T3, Prostaglandin G/H synthase 1 (Ovis aries) (UniProt P05979); assay: Inhibition of ovine COX1 assessed as residual enzyme activity at 10 uM relative to untreated control
T3 sequence (whole entry): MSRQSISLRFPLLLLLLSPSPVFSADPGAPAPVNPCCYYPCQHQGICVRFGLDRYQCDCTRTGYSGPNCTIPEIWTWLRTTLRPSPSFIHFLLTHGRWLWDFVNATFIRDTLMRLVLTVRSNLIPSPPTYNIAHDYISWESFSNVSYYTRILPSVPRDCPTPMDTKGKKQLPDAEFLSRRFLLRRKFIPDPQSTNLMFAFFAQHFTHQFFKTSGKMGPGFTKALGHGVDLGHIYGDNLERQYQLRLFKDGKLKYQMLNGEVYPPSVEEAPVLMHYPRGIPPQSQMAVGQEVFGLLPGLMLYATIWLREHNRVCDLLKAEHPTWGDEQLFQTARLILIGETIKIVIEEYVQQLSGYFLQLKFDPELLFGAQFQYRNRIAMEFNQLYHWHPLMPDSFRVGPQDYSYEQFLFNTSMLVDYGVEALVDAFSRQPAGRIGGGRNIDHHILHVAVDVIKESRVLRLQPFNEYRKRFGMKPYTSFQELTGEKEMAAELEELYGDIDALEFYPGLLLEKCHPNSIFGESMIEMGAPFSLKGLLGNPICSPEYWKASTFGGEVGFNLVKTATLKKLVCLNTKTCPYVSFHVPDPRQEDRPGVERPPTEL
Procedure, shortened: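 Purified ovine COX-1 (50 units) in 1 ml of 100 mM Tris pH 8 containing 5 mM glutathione, 5 µM hemoglobin and 100 µM EDTA was preincubated with compound for 5 min at 4 °C and prewarmed 60 s at 37 °C. The reaction was started with 5 µM AA and run 5 min at 37 °C, and 12-HHT was analysed by HPLC.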

Rattus norvegicus [10] = assay: Antiinflammatory activity in Wistar Han rat assessed as reduction in exudate volume at 4 mg/kg, ip administered 30 mins before carrageenan challenge; format: functional, organism-based; design: dose 4 mg/kg
[11] = biological target: Prostaglandin G/H synthase 1 (Homo sapiens) (UniProt P23219); assay: Inhibition of COX1 in platelets assessed as inhibition of 12-HHT formation at 10 uM by RP-HPLC
Prostaglandin G/H synthase 1 (Homo sapiens), sequence (P23219 whole entry): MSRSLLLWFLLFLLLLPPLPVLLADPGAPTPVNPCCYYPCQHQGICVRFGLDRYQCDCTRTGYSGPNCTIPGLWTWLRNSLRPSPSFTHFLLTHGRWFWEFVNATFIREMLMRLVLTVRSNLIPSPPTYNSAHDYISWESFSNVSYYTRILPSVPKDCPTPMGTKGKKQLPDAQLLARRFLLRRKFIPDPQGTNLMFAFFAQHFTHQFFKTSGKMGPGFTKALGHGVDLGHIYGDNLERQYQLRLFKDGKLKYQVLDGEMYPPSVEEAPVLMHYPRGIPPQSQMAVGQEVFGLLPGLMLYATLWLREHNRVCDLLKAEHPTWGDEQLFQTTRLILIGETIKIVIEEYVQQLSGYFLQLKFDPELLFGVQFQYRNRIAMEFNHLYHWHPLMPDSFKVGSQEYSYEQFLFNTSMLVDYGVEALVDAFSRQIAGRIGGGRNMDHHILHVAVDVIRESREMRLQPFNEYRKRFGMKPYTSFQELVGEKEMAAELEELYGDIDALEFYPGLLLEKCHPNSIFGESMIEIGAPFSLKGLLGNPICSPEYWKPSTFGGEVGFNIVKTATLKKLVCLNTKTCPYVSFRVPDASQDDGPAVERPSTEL
Procedure, shortened: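 Freshly isolated human platelets (10^8/ml PBS with 1 mM CaCl2) were preincubated with compound (DMSO ≤0.3%), then stimulated with 5 µM AA for 5 min at 37 °C. 12-HHT was extracted and quantified by RP-HPLC. Mean ± SE, n=3–5.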

Mus musculus [12] = assay: Antiinflammatory activity in CD1 mouse assessed as inhibition of carrageenan-induced paw edema at 1 mg/kg, ip administered 30 mins before carrageenan challenge relative to untreated control; format: functional; settings: route intraperitoneal; procedure, shortened: as §2
[13] = biological target: T1, Prostaglandin E synthase (Homo sapiens); assay: Inhibition of mPGES1 in IL1-beta induced human A549 cells assessed as PGE2 production at 30 uM preincubated for 10 mins; format: cell-based; design: scale not given: the % may be the effect or the level left
Procedure, shortened: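 Intact IL-1β-induced A549 cells (4×10^6/ml PBS, 1 mM CaCl2) were preincubated with compound (DMSO ≤0.3%) for 10 min at 37 °C. [3H]PGE2 was separated by RP-18 SPE/HPLC and counted by liquid scintillation.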

[14] = biological target: T1, Prostaglandin E synthase (Homo sapiens); settings: A549, Microsome, 30 uM
[15] = biological target: T1, Prostaglandin E synthase (Homo sapiens); settings: A549, Microsome, 0.3 uM
[16] = biological target: T1, Prostaglandin E synthase (Homo sapiens); settings: A549, Microsome, 3 uM
[17] = biological target: T1, Prostaglandin E synthase (Homo sapiens); settings: A549, Microsome, 3 uM; remark: listed apart in the source
Prostaglandin E synthase = biological target: T4, Prostaglandin E synthase (Homo sapiens, UniProt O14684); assay: Inhibition of mPGES1 in IL1-beta induced human A549 cell microsomal membrane assessed as blockade of conversion of PGH2 to PGE2; format: microsomes, Microsome; procedure, shortened: as §1
T4 sequence (O14684 whole entry): T1 sequence (whole entry)

SMILES: CCOC(=O)c1c(CCc2cccc(Cl)c2)[nH]c2ccc(O)cc12
- Activity [1]: 65%

SMILES: CCOC(=O)c1c(Cc2cccc(Cl)c2)[nH]c2c1cc(O)c1cc(OC)c(OC)cc12
- inhibition [9]: inactive

SMILES: CCOC(=O)c1c(Cc2cccc(Cl)c2)n(Cc2ccccc2)c2c1cc(O)c1ccccc12
- Activity [13]: 35%
- inhibition [1]: inactive

SMILES: CCOC(=O)c1c(Cc2ccc(Cl)cc2)[nH]c2c1cc(O)c1ccccc12
- Activity [1]: 26%
- pIC50 (Prostaglandin E synthase): 5.47
- Activity [9]: 26%

Continued, in another order:

- inhibition [4]: inactive
- Activity [9]: 12%
- inhibition [11]: 43%
SMILES: CCOC(=O)c1c(Cc2cccc(Cl)c2)[nH]c2c1cc(O)c1ccccc12
- inhibition in vivo at 4 mg/kg (Mus musculus [2]): 61%
- Activity (Rattus norvegicus [3]): 1.3 ng
- Activity (A549): Non-toxic
- inhibition in vivo at 0.25 mg/kg (Mus musculus [5]): 37%
- Activity (Rattus norvegicus [6]): 2.02 ng
- inhibition (Rattus norvegicus [7]): Active
- Activity (Rattus norvegicus [8]): 0.6 ng
- inhibition (Rattus norvegicus [10]): Active
- inhibition in vivo at 1 mg/kg (Mus musculus [12]): 53%

- Activity [13]: 37%
- inhibition [14]: 82%
- inhibition [15]: inactive
- inhibition [16]: Active
- inhibition [17]: Active
- Activity [9]: 42%
SMILES: CC(C)c1ccc2c(c1)c(SC(C)(C)C)c(CC(C)(C)C(=O)O)n2Cc1ccc(Cl)cc1

- Activity [9]: 89%
SMILES: CCOC(=O)c1c(Cc2cccc(OC)c2)[nH]c2c1cc(O)c1ccccc12

- Activity [1]: 83%
SMILES: CCOC(=O)c1c(Nc2cccc(Cl)c2)[nH]c2ccc(O)cc12

- Activity [1]: 55%
SMILES: CCOC(=O)c1c(Cc2cccc(Cl)c2)[nH]c2ccc(O)cc12
